Experimental data taken from ChEMBL document CHEMBL1921722, “In vitro and in vivo evaluation of select kahalalide F analogs with antitumor and antifungal activities” (Bioorg Med Chem, 2011).
Converted amounts (≈) assume the structure as drawn.

Assays:
RXF 393 [1] = assay: Cytotoxicity against human RXF393 cells assessed as cell growth at 800 nM by sulforhodamine B assay relative to control; assay type: functional; settings: read-out: Activity
EKVX = assay: Cytotoxicity against human EKVX cells assessed as cell growth at 800 nM by sulforhodamine B assay relative to control; assay type: functional; settings: read-out: Activity
RXF 393 [2] = assay: Cytotoxicity against human RXF393 cells assessed as cell growth at 8 uM by sulforhodamine B assay relative to control; assay type: functional; settings: read-out: Activity
MDA-MB-435 = assay: Cytotoxicity against human MDA-MB-435 cells assessed as cell growth at 80 uM by sulforhodamine B assay relative to control; assay type: functional; settings: read-out: Activity
HT-29 = assay: Cytotoxicity against human HT-29 cells assessed as cell growth at 80 nM by sulforhodamine B assay relative to control; assay type: functional; settings: read-out: Activity
OVCAR-8 = assay: Cytotoxicity against human OVCAR8 cells assessed as cell growth at 8 uM by sulforhodamine B assay relative to control; assay type: functional; settings: read-out: Activity
Candida albicans = assay: Antimicrobial activity against Candida albicans ATCC 90028 by CLSI method; assay type: functional, organism-based
OVCAR-5 [3] = assay: Cytotoxicity against human OVCAR5 cells assessed as cell growth at 80 uM by sulforhodamine B assay relative to control; assay type: functional; settings: read-out: Activity
BT-549 = assay: Cytotoxicity against human BT549 cells by sulforhodamine B assay; assay type: functional
Outline: (§1)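 Run at NCI in the DTP 60-cell-line human tumor panel by standard procedure. Compounds were first screened at a single concentration, then tested at five tenfold-spaced concentrations. GI50 is the concentration reducing treated-cell growth to half that of untreated controls; TGI is the concentration completely halting growth.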

OVCAR-5 [4] = assay: Cytotoxicity against human OVCAR5 cells assessed as cell growth at 8 nM by sulforhodamine B assay relative to control; assay type: functional; settings: read-out: Activity
T47D = assay: Cytotoxicity against human T47D cells assessed as cell growth at 80 uM by sulforhodamine B assay relative to control; assay type: functional; settings: read-out: Activity
SK-MEL-28 [5] = assay: Cytotoxicity against human SK-MEL-28 cells assessed as cell growth at 8 uM by sulforhodamine B assay relative to control; assay type: functional; settings: read-out: Activity
K562 = assay: Cytotoxicity against human K562 cells assessed as cell growth at 8 nM by sulforhodamine B assay relative to control; assay type: functional; settings: read-out: Activity
Malme-3M = assay: Cytotoxicity against human MALME-3M cells by sulforhodamine B assay; assay type: functional
Outline: (§2)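 NCI Developmental Therapeutics Program 60-cell-line human tumor panel screen, run at NCI. A single-concentration pre-screen was followed by a five-concentration dose-response in 10-fold steps. GI50 is the concentration that reduces growth of treated cells to half that of untreated control cells. TGI is the concentration that completely halts growth.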

SN12C [6] = assay: Cytotoxicity against human SN12C cells assessed as cell growth at 800 nM by sulforhodamine B assay relative to control; assay type: functional; settings: read-out: Activity
SW-620 = assay: Cytotoxicity against human SW620 cells assessed as cell growth at 800 nM by sulforhodamine B assay relative to control; assay type: functional; settings: read-out: Activity
UO-31 [7] = assay: Cytotoxicity against human UO31 cells assessed as cell growth at 80 uM by sulforhodamine B assay relative to control; assay type: functional; settings: read-out: Activity
TK-10 = assay: Cytotoxicity against human TK10 cells assessed as cell growth at 8 uM by sulforhodamine B assay relative to control; assay type: functional; settings: read-out: Activity
ACHN = assay: Cytotoxicity against human ACHN cells assessed as cell growth at 800 nM by sulforhodamine B assay relative to control; assay type: functional; settings: read-out: Activity; outline: as §1
LOX IMVI [8] = assay: Cytotoxicity against human LOXIMVI cells assessed as cell growth at 800 nM by sulforhodamine B assay relative to control; assay type: functional; settings: read-out: Activity
SK-MEL-28 [9] = assay: Cytotoxicity against human SK-MEL-28 cells assessed as cell growth at 80 nM by sulforhodamine B assay relative to control; assay type: functional; settings: read-out: Activity
M14 [10] = assay: Cytotoxicity against human M14 cells assessed as cell growth at 800 nM by sulforhodamine B assay relative to control; assay type: functional; settings: read-out: Activity
NCI-H23 = assay: Cytotoxicity against human NCI-H23 cells assessed as cell growth at 8 nM by sulforhodamine B assay relative to control; assay type: functional; settings: read-out: Activity
MCF7 [11] = assay: Cytotoxicity against human MCF7 cells assessed as cell growth at 800 nM by sulforhodamine B assay relative to control; assay type: functional; settings: read-out: Activity
LOX IMVI [12] = assay: Cytotoxicity against human LOXIMVI cells assessed as cell growth at 8 nM by sulforhodamine B assay relative to control; assay type: functional; settings: read-out: Activity
MOLT-4 = assay: Cytotoxicity against human MOLT4 cells assessed as cell growth at 80 nM by sulforhodamine B assay relative to control; assay type: functional; settings: read-out: Activity
KM12 [13] = assay: Cytotoxicity against human KM12 cells assessed as cell growth at 8 nM by sulforhodamine B assay relative to control; assay type: functional; settings: read-out: Activity
M14 [14] = assay: Cytotoxicity against human M14 cells by sulforhodamine B assay; assay type: functional; outline: as §2
SN12C [15] = assay: Cytotoxicity against human SN12C cells assessed as cell growth at 8 uM by sulforhodamine B assay relative to control; assay type: functional; settings: read-out: Activity
786-0 = assay: Cytotoxicity against human 786-0 cells assessed as cell growth at 8 uM by sulforhodamine B assay relative to control; assay type: functional; settings: read-out: Activity; outline: as §1
SK-MEL-5 = assay: Cytotoxicity against human SK-MEL-5 cells assessed as cell growth at 8 uM by sulforhodamine B assay relative to control; assay type: functional; settings: read-out: Activity
SF-295 = assay: Cytotoxicity against human SF295 cells assessed as cell growth at 80 nM by sulforhodamine B assay relative to control; assay type: functional; settings: read-out: Activity
UO-31 [16] = assay: Cytotoxicity against human UO31 cells assessed as cell growth at 8 uM by sulforhodamine B assay relative to control; assay type: functional; settings: read-out: Activity
KM12 [17] = assay: Cytotoxicity against human KM12 cells by sulforhodamine B assay; assay type: functional; outline: as §2
OVCAR-5 [18] = assay: Cytotoxicity against human OVCAR5 cells assessed as cell growth at 8 uM by sulforhodamine B assay relative to control; assay type: functional; settings: read-out: Activity
HL-60(TB) = assay: Cytotoxicity against human HL-60(TB) cells by sulforhodamine B assay; assay type: functional
Outline: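 NCI Developmental Therapeutics Program 60-cell-line human tumor panel, standard procedure. Single-concentration prescreen first; active compounds then tested at five concentrations. GI50 is the concentration reducing growth of treated cells to half that of untreated controls.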

MCF7 [19] = assay: Cytotoxicity against human MCF7 cells assessed as cell growth at 80 uM by sulforhodamine B assay relative to control; assay type: functional; settings: read-out: Activity
SK-MEL-28 [20] = assay: Cytotoxicity against human SK-MEL-28 cells by sulforhodamine B assay; assay type: functional; outline: as §2
SF-268 = assay: Cytotoxicity against human SF268 cells assessed as cell growth at 8 nM by sulforhodamine B assay relative to control; assay type: functional; settings: read-out: Activity
SR = assay: Cytotoxicity against human SR cells assessed as cell growth at 80 nM by sulforhodamine B assay relative to control; assay type: functional; settings: read-out: Activity
DU-145 = assay: Cytotoxicity against human DU145 cells assessed as cell growth at 8 nM by sulforhodamine B assay relative to control; assay type: functional; settings: read-out: Activity; outline: as §1
M14 [21] = assay: Cytotoxicity against human M14 cells assessed as cell growth at 80 nM by sulforhodamine B assay relative to control; assay type: functional; settings: read-out: Activity

C/C=C1\NC(=O)[C@H](Cc2ccccc2)NC(=O)[C@@H](C(C)C)NC(=O)[C@@H]([C@@H](C)CC)NC(=O)[C@H](NC(=O)[C@H](NC(=O)[C@H](CCCNCc2ccc(F)c(C)c2)NC(=O)[C@H]2CCCN2C(=O)[C@H](NC(=O)[C@@H](NC(=O)[C@@H](NC(=O)[C@H](NC(=O)CCCC(C)C)C(C)C)[C@@H](C)O)C(C)C)C(C)C)[C@@H](C)CC)[C@@H](C)OC(=O)[C@H](C(C)C)NC1=O
growth at 0.8 µM (RXF 393 [1]): 88%
growth at 0.8 µM (EKVX): 50%
growth at 8 µM (RXF 393 [2]): -61%
growth at 80 µM (MDA-MB-435): -36%
growth at 0.08 µM (HT-29): 102%
growth at 8 µM (OVCAR-8): -14%
IC50 (Candida albicans): 3640 nM
MFC (Candida albicans): 20 µM (≈ 32 µg/mL)
MIC (Candida albicans): 10 µM (≈ 16 µg/mL)
growth at 80 µM (OVCAR-5 [3]): -98%
GI50 (BT-549): 1230 nM
LC50 (BT-549): 4570 nM
TGI (BT-549; read-out: pTGI (converted)): 2340 nM
growth at 0.008 µM (OVCAR-5 [4]): 107%
growth at 80 µM (T47D): -13%
growth at 8 µM (SK-MEL-28 [5]): -83%
growth at 0.008 µM (K562): 101%
GI50 (Malme-3M): 1480 nM
growth at 0.8 µM (SN12C [6]): 87%
growth at 0.8 µM (SW-620): 40%
growth at 80 µM (UO-31 [7]): -11%
growth at 8 µM (TK-10): -71%
growth at 0.8 µM (ACHN): 81%
growth at 0.8 µM (LOX IMVI [8]): 108%
growth at 0.08 µM (SK-MEL-28 [9]): 105%
growth at 0.8 µM (M14 [10]): 101%
growth at 0.008 µM (NCI-H23): 102%
growth at 0.8 µM (MCF7 [11]): 80%
growth at 0.008 µM (LOX IMVI [12]): 96%
growth at 0.08 µM (MOLT-4): 97%
growth at 0.008 µM (KM12 [13]): 107%
GI50 (M14 [14]): 1350 nM
TGI (M14 [14]; read-out: pTGI (converted)): 2400 nM
growth at 8 µM (SN12C [15]): -81%
growth at 8 µM (786-0): -99%
growth at 8 µM (SK-MEL-5): -100%
growth at 0.08 µM (SF-295): 85%
growth at 8 µM (UO-31 [16]): -78%
GI50 (KM12 [17]; read-out: GI50): 155 nM
TGI (KM12 [17]; read-out: TGI): 328 nM
GI50 (KM12 [17]; read-out: pGI50 (converted)): 155 nM
TGI (KM12 [17]; read-out: pTGI (converted)): 331 nM
growth at 8 µM (OVCAR-5 [18]): -95%
GI50 (HL-60(TB)): 1580 nM
TGI (HL-60(TB); read-out: pTGI (converted)): 3090 nM
growth at 80 µM (MCF7 [19]): 3%
GI50 (SK-MEL-28 [20]): 1100 nM
growth at 0.008 µM (SF-268): 97%
growth at 0.08 µM (SR): 89%
growth at 0.008 µM (DU-145): 99%
growth at 0.08 µM (M14 [21]): 99%
